Screening data deposited in PubChem by several laboratories.
SKKanGAS inh: blocks kanamycin growth of S. pyogenes SKKanGAS strain | BacTiter-Glo, 6 h | inhibition, % at 7.5 µM | hit rate 1.3% among 300,000 | AID 1662;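 active = mean replicate score, as percent of positive control median, at least 50; inconclusive = mean below 50 but one replicate at or above 50; inactive = mean and every replicate below 50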;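 also: strain carries kanamycin resistance gene driven by streptokinase promoter and grows in 40 µg/ml kanamycin; loss of luminescence reflects streptokinase promoter inhibition or plain growth inhibition; 0% = median of DMSO wells and 100% = positive control at its reference dose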
CHOP UPR activ: activators of apoptotic arm of unfolded protein response (CHOP); CHO-CHOP luciferase reporter, UPR activation, luminescence; percent of tunicamycin response over DMSO baseline; hit rate 0.34% among 330,000; activation, % at 10 µM;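 active = at 10 µM dose, activation of 40% or more, normalized to positive control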;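 also: 100% = tunicamycin at 10 µg/mL and 0% = DMSO alone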
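Assay system: CHO-CHOP cells, stable luciferase reporter of PERK-eIF2a-CHOP signalling / Buffer or medium: F12 plus 10% serum / Compound dosing: one dose, 10 µM in 0.5% DMSO / Times: 6 h compound treatment, 37 °C / Technique: luciferase luminescence / Read-out: % reporter activation, DMSO baseline versus tunicamycin full activation / Benchmarks: tunicamycin and DMSO controls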
XBP1 UPR activ: activators of adaptive arm of unfolded protein response (XBP1); AID 463104; hit rate 0.33% among 330,000; CHO-XBP1 luciferase reporter, IRE1-XBP1 UPR activation, luminescence; percent of tunicamycin response, DMSO as zero; activation, % at 20 µM;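 active = versus positive control, 20 µM dose yields 30% or more activation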;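 also: 100% = tunicamycin at 10 µg/mL and 0% = DMSO only wells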
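Material: CHO cell line with stable XBP1 luciferase reporter; buffer or medium: F12 medium containing 10% fetal bovine serum; compound: single point, 20 µM final compound, 1% DMSO; incubation: 6 h treatment, 37 °C; measured by: glow luminescence from Steady-Glo reagent; evaluation: activation, % of tunicamycin; control set: tunicamycin high, DMSO low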
Beta apoptosis: blocks beta cell apoptosis; AID 435005; INS-1E cytokine-induced death, ATP luminescence, 48 h; percent of positive-control rescue, neutral wells zero; hit rate 0.8% among 300,000; protection from apoptosis, % (no concentration beside the values);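 active = Every replicate reaches about 75%, or at least half do and their mean reaches it too, limit read from the data; inconclusive = At least half of replicates reach the limit but their mean does not; inactive = Under half of replicates reach the limit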;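 also: 0% = cytokine-treated negative control wells and 100% = positive control rescue; higher means more ATP so stronger rescue from cytokine killing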
Mdm2 MdmX PPI: disrupts the human Mdm2-MdmX interaction | O15151+Q00987 | SaOS-2 split-luciferase Mdm2/MdmX complementation, luminescence | inhibition, % at 8 µM | hit rate 3% among 330,000;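 active = inhibition of at least 50% at 8 µM in the primary screen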
Target sequence (O15151 whole entry, looked up): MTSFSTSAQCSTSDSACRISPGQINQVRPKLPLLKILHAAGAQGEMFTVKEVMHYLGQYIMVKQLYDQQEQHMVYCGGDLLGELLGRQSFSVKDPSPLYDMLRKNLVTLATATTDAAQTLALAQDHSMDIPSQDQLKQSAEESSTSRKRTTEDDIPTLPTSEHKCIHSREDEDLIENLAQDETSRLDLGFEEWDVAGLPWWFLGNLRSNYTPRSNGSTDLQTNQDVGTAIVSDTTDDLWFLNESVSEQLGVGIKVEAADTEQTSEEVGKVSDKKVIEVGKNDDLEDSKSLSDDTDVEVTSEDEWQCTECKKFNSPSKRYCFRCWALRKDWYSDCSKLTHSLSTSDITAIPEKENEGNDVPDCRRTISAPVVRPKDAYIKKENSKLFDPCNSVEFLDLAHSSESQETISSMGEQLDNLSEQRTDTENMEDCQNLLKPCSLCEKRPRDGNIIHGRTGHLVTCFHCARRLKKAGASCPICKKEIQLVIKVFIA
Target sequence (Q00987 whole entry, looked up): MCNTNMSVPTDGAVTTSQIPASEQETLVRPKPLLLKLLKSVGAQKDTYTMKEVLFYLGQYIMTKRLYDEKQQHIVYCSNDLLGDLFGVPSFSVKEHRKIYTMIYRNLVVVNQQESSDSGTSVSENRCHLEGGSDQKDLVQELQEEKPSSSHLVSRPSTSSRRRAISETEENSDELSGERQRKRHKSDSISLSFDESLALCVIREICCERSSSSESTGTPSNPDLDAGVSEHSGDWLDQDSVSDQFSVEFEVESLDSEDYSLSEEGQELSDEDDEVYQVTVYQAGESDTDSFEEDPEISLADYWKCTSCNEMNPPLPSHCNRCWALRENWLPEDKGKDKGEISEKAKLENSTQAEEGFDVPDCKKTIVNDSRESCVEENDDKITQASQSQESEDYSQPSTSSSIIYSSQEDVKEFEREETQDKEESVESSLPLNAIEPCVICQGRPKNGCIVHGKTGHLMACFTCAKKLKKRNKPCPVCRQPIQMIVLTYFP
CSC inhib: blocks cancer stem cells | cancer stem cell-like cells viability, luminescence | inhibition, % at 7.5 µM | hit rate 1.1% among 300,000; in the data active = inhibition above about 75%; inconclusive = no clear call, values can overlap the other calls; tested in HMLE shEcad cells
UPR CHOP confirm: confirmation of apoptotic unfolded protein response (CHOP) activators | shares compounds with CHOP UPR activ | CHO-CHOP cells, CHOP-luciferase reporter luminescence; percent of tunicamycin response, DMSO as zero | activation, % at 10 µM | hit rate 64% among 1,000 | AID 463112; in the data active = activation above about 33%;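 also: 0% = DMSO wells and 100% = tunicamycin 10 µg/mL wells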
UPR XBP1 confirm: adaptive UPR (XBP1) activation, confirmed; shares compounds with XBP1 UPR activ; CHO-XBP1 IRE1-XBP1 luciferase reporter, luminescence; activation, % at 20 µM; hit rate 63% among 1,000;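 active = reporter signal at least 30% of the positive control's activation in two or more of four replicate wells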;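 also: plate controls were DMSO negative control for no effect and tunicamycin 10 µg/mL positive control for full effect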
Mdm2 MdmX conf: human Mdm2/MdmX binding inhibition, confirmed. luminescent assay. inhibition, % at 8 µM. hit rate 55% among 10,000. AID 489028. shares compounds with Mdm2 MdmX PPI; in the data active = inhibition above about 40%
FLuc counter: counter-screen for Mdm2/MdmX inhibitors: full-length luciferase; shares compounds with Mdm2 MdmX PPI; SaOS-2 full-length luciferase counterscreen, luminescence; inhibition, % at 8 µM; hit rate 77% among 6,200;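 active = mean inhibition at 8 µM reaching about 37%, which flags the compound as non-specific, limit read from the data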;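 also: p53-null SaOS-2 cells with luciferase driven by a doxycycline-inducible promoter; compound on cells about two nights before reading with doxycycline added after day one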
* = called active by the depositor; ? = inconclusive; nt = no result shown. An excerpt weighted towards active compounds, which were near 4.8% of everything screened.

SMILES	SKKanGAS inh	CHOP UPR activ	XBP1 UPR activ	Beta apoptosis	Mdm2 MdmX PPI	CSC inhib	UPR CHOP confirm	Mdm2 MdmX conf	FLuc counter	others
CC(C)(C)c1ccc(/C=C(\c2nc3ccccc3[nH]2)S(=O)(=O)c2ccccc2)cc1	11	56*	11	108*	93*	125*	71*	100*	51*
CC[C@]12c3[nH]c4ccc(Cl)cc4c3CCN1C(=O)[C@@H](CC(=O)NCCCn1ccnc1)C[C@@H]2C(=O)N1CCN(C(=O)C2CC2)CC1	nt	2	0	nt	3	nt	nt	nt	nt
CCCCCCCCCn1c2c(c(=N)c3c1CCC3)CCC2	21	57*	23	109*	95*	56	43*	93*	55*
CCCCCCCC(=O)Nc1ccc(C(=O)N/N=C/c2cccc([N+](=O)[O-])c2)cc1	9	193*	237*	95*	88*	14	183*	19	nt	UPR XBP1 confirm=145*
O=C(/C=C/c1ccco1)Nc1cc(Cl)ccc1C(=O)O	9	1	1	-6	-8	34	nt	nt	nt
O=C(CCn1c2c(c3ccccc31)CCCC2)NNC(=O)c1cccc([N+](=O)[O-])c1	-9	-2	-3	1	20	12	nt	nt	nt
CCc1nnc(NC(=O)c2nc(S(=O)(=O)Cc3ccccc3)ncc2Cl)s1	0	59*	-9	-37	100*	101*	13	49*	6
N#Cc1c(NC(=O)c2ccccc2)sc2c1CCCCC2	-8	0	-6	13	-218	21	nt	nt	nt
O=C(N/N=C/c1ccc(Cl)c([N+](=O)[O-])c1)c1cc(-c2ccc3c4c(cccc24)CC3)n[nH]1	17	43*	1	4	100*	136*	14	91*	61*
CC(=O)c1ccc(N2CCN(C(=O)C3CCN(S(=O)(=O)c4ccc5c(c4)CC(C)N5C(C)=O)CC3)CC2)cc1 (stereo not drawn)	5	1	-3	6	19	-1	nt	nt	nt
O=S(=O)(c1ccc(Cl)cc1)c1snnc1-c1ccccc1	15	64*	12	12	98*	108*	55*	80*	56*
O=C(CNS(=O)(=O)c1ccc(Cl)c(C(F)(F)F)c1)NC1CCCCC1	nt	0	2	-2	17	nt	nt	nt	nt
CCCN(CC1CC1)c1nc(N)c(C#N)c(CC#N)c1C#N	0	-1	6	-8	7	6	nt	nt	nt
CCc1nnc(NC(=O)c2nc(S(=O)(=O)Cc3ccc(C)cc3)ncc2Cl)s1	6	51*	-7	nt	95*	nt	38*	80*	52*
CCOC(=O)Cc1csc(/N=C/c2c(O)n(-c3ccc(C)c(C)c3)c(=O)c3ccccc23)n1	1	66*	95*	70	73*	34	63*	16	nt	UPR XBP1 confirm=155*
CCOC(=O)C(CC)(CC)C(=O)/C=C/c1cccc(Br)c1	6	54*	3	8	97*	-7	70*	66*	29
Cc1cc(C)c2sc(NC(=O)C3=COCCO3)nc2c1	-6	2	-2	0	-150	5	nt	nt	nt
Cc1c(C#N)c(NC(=O)CCl)n(Cc2ccc(F)cc2)c1C	0	65*	0	-4	89*	15	74*	51*	43*
COC(=O)CNc1nc(C2CC2)nc2c1nnn2Cc1ccccc1Cl	-7	0	-4	1	25	-9	nt	nt	nt
COc1cc(C(=O)OCc2cc(=O)c(O)co2)ccc1OC(F)F	-5	1	0	11	-2	13	nt	nt	nt
CC1(C)CC(=O)C2=C(C1)OC1=C(C(=O)CC(C)(C)C1)C2c1cc([N+](=O)[O-])cc([N+](=O)[O-])c1O	18	0	-3	nt	31	-6	nt	nt	nt
O=C(N/N=C(\c1ccccc1)c1ccccn1)c1cccc([N+](=O)[O-])c1	?	136*	2	102*	79*	-9	319*	66*	20
CCOC(=O)c1cnc(-n2nc(C)cc2C)nc1NC1CCCCC1	83*	99*	40*	nt	86*	51	34*	92*	30	UPR XBP1 confirm=12
CSc1nnc(NC(=O)c2nc(S(=O)(=O)Cc3cccc(C)c3)ncc2Cl)s1	12	55*	-6	-29	100*	110*	75*	92*	50*
Cc1cnc(C(=O)OCC(=O)Nc2ccc(Br)cc2F)cn1	nt	1	1	-3	-10	-1	nt	nt	nt
SMILES	SKKanGAS inh	CHOP UPR activ	XBP1 UPR activ	Beta apoptosis	Mdm2 MdmX PPI	CSC inhib	UPR CHOP confirm	Mdm2 MdmX conf	FLuc counter	others
FC(F)(F)c1cnc(/C=C/Nc2ccccc2Cl)c(Cl)c1	43	1	1	-4	9	6	nt	nt	nt
Cc1cccc(N=Nc2ccc(O)c3ncccc23)c1	92*	86*	7	88*	73*	99*	69*	89*	22
O=C1C=C(N2CCOCC2)c2ccccc2C1=O	34	41*	-8	104*	74*	21	3	20	nt
COc1cccc(NCc2cc3c(C(C)(C)C)nn(-c4ccccc4)c3[nH]c2=O)c1	14	2	2	-3	-16	-13	nt	nt	nt
O=C(CN1CCc2cc3c(cc2C1)OCCCO3)Nc1cccc(Br)c1	1	1	-6	-3	32	8	nt	nt	nt
Cc1ccc(CS(=O)(=O)c2ncc(Cl)c(C(=O)Nc3nnc(C(C)C)s3)n2)cc1	-2	92*	-7	-7	96*	111*	38*	38	0
COc1ccc(NC(=O)C2Cc3ccccc3O/C2=N\O)cc1 (stereo not drawn)	3	nt	nt	2	nt	10	nt	nt	nt
Cc1cccc(CSc2cccc3cccnc23)c1	43	407*	5	46	51*	45	254*	67*	37*
CCCC[C@H](CC(=O)c1ccccc1)[C@@H](OC(C)=O)C(=O)Oc1c(C(C)C)cccc1C(C)C	nt	0	-5	6	10	19	nt	nt	nt
Cc1cc(NC(=O)CCS(=O)(=O)c2nc(-c3ccccc3)cc(C(F)(F)F)n2)no1	nt	138*	-9	-11	88*	35	466*	78*	43*
O=C1C(=O)N(CCS(=O)(=O)c2ccccc2)c2ccc(F)cc21	1	2	-2	-18	24	9	nt	nt	nt
Cc1ccc(-c2nn(-c3ccccc3)cc2/C=C/C(=O)Nc2nccs2)cc1	4	45*	50*	7	72*	15	13	43*	37*	UPR XBP1 confirm=26
